In the library only some 4.7% were active in any assay of this set; here they are far more common.
aSyn 5UTR inh: 5' untranslated region of α-synuclein, MLPCN primary screen; alpha-synuclein 5'UTR reporter, inhibitor activity; inhibition, % (tested at 7.5 µM); 0.82% of 300,000 active; in the data active = inhibition above about 60%;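 also: H4 neuroglioblastoma cells stably carrying SNCA 5'UTR luciferase fusion; 0% = DMSO wells and 100% = positive control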
IMP-1 inh: blocks Pseudomonas aeruginosa IMP-1 metallo-beta-lactamase. purified IMP-1, nitrocefin hydrolysis, epi-absorbance fluorescence. inhibition, % at 5.6 µM. 0.45% of 290,000 active;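 active = inhibition above the mean plus 3 SD of all compounds in the same screening run, cut at about 4.5% in these data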;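 also: 0% = IMP-1 with DMSO and 100% = DMSO wells lacking enzyme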
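System: purified recombinant IMP-1 beta-lactamase. Medium: Zinc- and detergent-supplemented HEPES buffer, pH 7.1. Compound: one 5.6 µM dose […]. Schedule: 15 min preincubation plus 25 min reaction at 25 °C. Technique: Epi-absorbance fluorescence, 480 nm excitation, 530 nm emission.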
Mdm2-MdmX inh: inhibitors of human Mdm2/MdmX interaction; O15151+Q00987; SaOS-2 split-luciferase Mdm2/MdmX complementation, luminescence; inhibition, % at 8 µM; 3% of 330,000 active; AID 485346;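 active = inhibition of at least 50% at 8 µM in the primary screen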
Target sequence (O15151 whole entry, looked up): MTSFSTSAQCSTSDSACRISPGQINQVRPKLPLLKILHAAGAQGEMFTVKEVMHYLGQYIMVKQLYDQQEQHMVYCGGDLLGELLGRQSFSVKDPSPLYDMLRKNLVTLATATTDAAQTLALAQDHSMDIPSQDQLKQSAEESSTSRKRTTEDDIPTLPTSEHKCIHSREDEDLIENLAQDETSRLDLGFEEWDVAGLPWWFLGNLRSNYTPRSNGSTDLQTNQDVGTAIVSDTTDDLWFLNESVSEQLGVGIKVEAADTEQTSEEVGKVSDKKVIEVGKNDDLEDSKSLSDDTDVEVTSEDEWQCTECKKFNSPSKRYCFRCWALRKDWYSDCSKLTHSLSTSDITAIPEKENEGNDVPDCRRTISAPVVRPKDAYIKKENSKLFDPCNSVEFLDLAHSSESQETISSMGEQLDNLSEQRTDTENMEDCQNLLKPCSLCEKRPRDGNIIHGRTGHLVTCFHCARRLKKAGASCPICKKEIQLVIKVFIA
Target sequence (Q00987 whole entry, looked up): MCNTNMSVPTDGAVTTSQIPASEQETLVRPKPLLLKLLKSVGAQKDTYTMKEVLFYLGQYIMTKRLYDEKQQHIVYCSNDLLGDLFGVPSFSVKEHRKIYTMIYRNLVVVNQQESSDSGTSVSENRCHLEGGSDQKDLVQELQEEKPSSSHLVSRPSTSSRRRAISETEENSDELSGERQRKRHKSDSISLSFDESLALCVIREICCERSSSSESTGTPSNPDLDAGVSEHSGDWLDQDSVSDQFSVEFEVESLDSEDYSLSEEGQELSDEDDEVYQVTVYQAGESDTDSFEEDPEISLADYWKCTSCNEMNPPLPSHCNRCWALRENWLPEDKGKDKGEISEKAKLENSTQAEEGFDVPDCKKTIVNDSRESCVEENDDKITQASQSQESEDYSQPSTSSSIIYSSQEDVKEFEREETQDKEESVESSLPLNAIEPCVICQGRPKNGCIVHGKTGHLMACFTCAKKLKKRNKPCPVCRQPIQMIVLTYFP
697 NFkB inh: lowers PMA/ionomycin-induced NF-kB signal in 697 B cells; 697 B-cell NF-kB luciferase reporter, 16 h; inhibition, % at 4 µM; 0.33% of 330,000 active; in the data active = inhibition above about 35%
VIM-2 inh: blocks Pseudomonas aeruginosa VIM-2 metallo-beta-lactamase; inhibition, % at 5.6 µM; purified VIM-2, nitrocefin hydrolysis, epi-absorbance fluorescence; 0.89% of 290,000 active;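 active = inhibition above the mean of all tested compounds plus 3 SD, cutoff set per screening run, cut at about 7.5% in these data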;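 also: red hydrolysis product quenches plate fluorescence so inhibitors raise well fluorescence; 0% = enzyme with DMSO and 100% = DMSO without enzyme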
Jurkat NFkB inh: inhibitors of the PMA/ionomycin-induced NF-kB reporter in Jurkat cells | PMA/ionomycin-induced NF-kB luciferase reporter, luminescence | inhibition, % at 4 µM | 0.53% of 330,000 active; in the data active = inhibition above about 50%
Mdm2-MdmX conf: confirmation of human Mdm2/MdmX interaction inhibitors; shares compounds with Mdm2-MdmX inh; Mdm2-MdmX binding, luminescent assay; inhibition, % at 8 µM; 55% of 10,000 active; in the data active = inhibition above about 40%
Full FLuc ctr: counter-screen for Mdm2/MdmX inhibitors: full-length luciferase; shares compounds with Mdm2-MdmX inh; SaOS-2 full-length luciferase counterscreen, luminescence; inhibition, % at 8 µM; 77% of 6,200 active; AID 504607;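 active = mean inhibition at 8 µM reaching about 37%, which flags the compound as non-specific, limit read from the data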;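 also: p53-null SaOS-2 cells with luciferase driven by a doxycycline-inducible promoter; compound on cells about two nights before reading with doxycycline added after day one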
An asterisk follows results filed as active; · = no result shown.

SMILES | aSyn 5UTR inh | IMP-1 inh | Mdm2-MdmX inh | 697 NFkB inh | VIM-2 inh | Jurkat NFkB inh | Mdm2-MdmX conf | Full FLuc ctr
Cc1ccc(S(=O)(=O)c2c(C)nn(C(C)(C)C)c2OC(=O)c2ccc(Br)o2)cc1 | 29 | -1 | 89* | -37 | -2 | 5 | 60* | 29
COC(=O)c1ccc(C(=O)OC)c(NC(=O)CSc2nc(-c3ccco3)cc(C(F)(F)F)n2)c1 | · | -1 | · | · | -2 | · | · | ·
Cc1n[nH]c(=S)n1/N=C/c1ccc(-c2ccc(Cl)cc2)o1 | -17 | · | 94* | -46 | · | -22 | -3 | ·
COc1cccc(C2C(C(N)=O)=C(C)Nc3nc(CCCO)nn32)c1 (configuration not stated) | 0 | -1 | 4 | -6 | -2 | -5 | · | ·
Cc1ccc(CC(=O)NCc2ccc(F)cc2)cc1 | 3 | -3 | 58* | -19 | -3 | 47 | 48* | 59*
COc1ccccc1NS(=O)(=O)c1cc(C)ccc1C | 0 | -4 | 10 | 5 | -5 | 13 | · | ·
COc1ccc(NC(=O)NNC(=O)c2ccc(-c3ccccc3)cc2)cc1 | 1 | 4.9* | 59* | 19 | -1 | 14 | 28 | ·
CN1CCN(CC(=O)N2CCn3c4c(c5cc(C6CCCCC6)ccc53)CCCC42)CC1 (configuration not stated) | 11 | -1 | 98* | -17 | -1 | -8 | 73* | 52*
CCOC(=O)C1=C(c2ccccc2)N=c2s/c(=C\c3cccc(O)c3)c(=O)n2C1c1cccs1 (configuration not stated) | 25 | -4 | 78* | 8 | -3 | -3 | 29 | ·
COc1cc(OC)cc(-c2c(-c3ccc(F)cc3)c3cc(-c4ccc(SC)cc4)ccc3n2C)c1 | · | · | 53* | 21 | · | -2 | 10 | ·
COC(=O)c1ccc(N=c2sc(C(=O)OC)cc(=O)n2C)cc1 | · | -1 | · | · | -1 | · | · | ·
Cc1cccn2c(=O)c3cc(C(=O)NCCC4=CCCCC4)n(C)c3nc12 | -1 | -1 | 55* | -7 | 2 | -1 | 12 | ·
Nc1c(C(=O)Nc2ccc3c(c2)OCCO3)nnn1Cc1cccc(Br)c1 | -163 | · | -75 | -74 | · | -43 | · | ·
O=C(Cn1cnc2c(OCc3ccccc3)ncnc21)N[C@H](CO)Cc1cc2ccccc2[nH]1 | · | · | 51* | -7 | · | -5 | 8 | ·
Cc1ccc(C(NC(=O)N2CCOCC2)=C(Cl)Cl)cc1F | -46 | -2 | 51* | -10 | -3 | -14 | 12 | ·
COc1cc2c(C#N)c(N3CCN(C)CC3)nc(N)c2c(N)n1 | 21 | -4 | -13 | 23 | 3 | -2 | · | ·
Cc1ccc2c(c1)c(=O)c(Br)c(C)n2Cc1ccccc1 | 28 | 0 | 7 | -15 | -2 | -8 | · | ·
COc1cc(C(=O)NNC(=O)c2ccc3ccccc3n2)cc(OC)c1OC | · | · | 50 | 3 | · | -1 | · | ·
CCN(CC)CCNC(=O)C1CCN(S(=O)(=O)c2c(C)noc2/C=C/c2ccccc2F)CC1 | 6 | -2 | 56* | -19 | 2 | -5 | 24 | ·
CCN(CC)C(=O)[C@H]1C[C@H](CC(=O)NCCCOC)C(=O)N2CCc3c([nH]c4cc(-c5ccco5)ccc34)[C@]12C | · | · | 20 | 5 | · | · | · | ·
O=C(NC(=S)Nc1ccc(N2CCN(C(=O)c3ccccc3)CC2)cc1)c1cccs1 | 44 | 0 | 51* | -23 | 1 | -4 | 29 | ·
CCC1CC(CSc2ncn[nH]2)OC1=O (configuration not stated) | -2 | -1 | 17 | -7 | -1 | 3 | · | ·
COc1ccc(CNC(=O)C/C(C)=N/NC(=O)COc2ccc(C)cc2Br)cc1 | -20 | -6 | 57* | 0 | -2 | 39 | 9 | ·
Cc1ccc(SCC(=O)OCC(=O)N(CC(C)C)c2c(N)n(Cc3ccccc3)c(=O)[nH]c2=O)c(C)c1 | -6 | · | 3 | 6 | · | 20 | · | ·
COc1ccccc1S(=O)(=O)N1CCN(S(=O)(=O)c2ccccc2C#N)CC1 | 13 | -3 | -12 | -8 | -3 | -11 | · | ·
c1ccc(N/N=C(\Cc2ncc[nH]2)c2ccccc2)cc1 | -55 | -2 | 15 | -2 | -2 | 11 | · | ·

Bioassay records (PubChem BioAssay)
